Compounds with a hit are over-represented: about 2.9% of the library has one in this group of screens.
UBC13 polyUb = inhibitors of human UBC13 polyubiquitin chain formation; P61088; TR-FRET; inhibition, % at 20 µM; 330,000 tested, 0.47% active; in the data active = inhibition above about 45%, passing the limit was not always enough
MEKK2 WT-MEK5 = raises or lowers MEK5 binding to wildtype human MEKK2 PB1 domain; 290,000 tested, 1.1% active; binding response (% of control), % at 10 µM; bead flow cytometry, Alexa488-MEK5 binding to MEKK2 WT; actives lie on both sides; in the data active = binding response below about 67% or above about 130%
MEKK3 PB1 HTS = modulators (inhibitors or enhancers) of MEK5 binding to human MEKK3 PB1 domain; Q99759; bead-based flow cytometry, Alexa488-MEK5 binding to MEKK3; actives lie on both sides; 0 = blocked by unlabeled MEK5, 100 = vehicle; binding response (% of control), % at 10 µM; 290,000 tested, 1.4% active; AID 1529;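 active = binding response more than 3 SD above or below the average of its plate-row segment, actives on both sides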;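 note: Alexa488 bead fluorescence after subtracting the streptavidin-only scavenger bead signal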
MEKK2mut PB1 HTS = signal of MEK5 binding to mutant human MEKK2 PB1 domain | bead flow cytometry, Alexa488-MEK5 binding to MEKK2 mutant | 290,000 tested, 0.35% active | AID 1530 | percent response, % at 10 µM; in the data active = percent response above about 24%, passing the limit was not always enough
Apaf-1 inh = inhibitors of human Apaf-1 apoptosome. O14727. reconstituted apoptosome caspase-3 activity, DEVD-Rh110 fluorescence. inhibition, % at 20 µM. 330,000 tested, 0.71% active. AID 489030; active = inhibition of at least 40% at 20 µM;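 note: plate controls were DMSO wells for no effect and DEVD-CHO caspase inhibitor wells for full effect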
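Material: reconstituted apoptosome with Apaf-1, cytochrome c, caspase-9, procaspase-3, dATP. Technique: Rh110 fluorescence intensity. Buffer or medium: pH 7.5 Hepes buffer with CHAPS, BSA, DTT. Times: 30 min plus 50 min, RT.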
MEKK2wt confirm = raises or lowers MEK5 binding to wildtype human MEKK2, retest; shares compounds with MEKK3 PB1 HTS; bead flow cytometry, Alexa488-MEK5 binding to MEKK2 WT; actives lie on both sides; binding response (% of control), % at 10 µM; 5,900 tested, 2.4% active; AID 1892; in the data active = binding response below about 16% or above about 210%; inactive = in between
MEKK2mut confirm = signal of MEK5 binding to mutant human MEKK2, retest | 5,900 tested, 2% active | percent response, % at 10 µM | shares compounds with MEKK3 PB1 HTS | bead flow cytometry, Alexa488-MEK5 binding to MEKK2 mutant; in the data active = percent response mostly above about 71%, no sharp cut-off; inactive = mostly below about 38%;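 note: higher means compound restores mutant binding toward wildtype level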
MEKK3 confirm = confirmation of inhibitors of MEK5 binding to human MEKK3 | shares compounds with MEKK3 PB1 HTS | bead flow cytometry, Alexa488-MEK5 binding to MEKK3; active compounds read low | binding response (% of control), % at 10 µM | 5,900 tested, 1.8% active | AID 1894;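 active = binding response below 72% of control, or above a set upper limit, though filed actives all read lower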;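 note: 100% = DMSO only wells and 0% = binding blocked by excess unlabeled MEK5; lower values mean stronger disruption of MEK5 binding to MEKK3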
Starred values were filed as active, the others as inactive; nt = no result shown; ! = not confirmed by another sample; [ ] = dose if it differs, or a comment.

SMILES	UBC13 polyUb	MEKK2 WT-MEK5	MEKK3 PB1 HTS	MEKK2mut PB1 HTS	Apaf-1 inh	MEKK2wt confirm	MEKK2mut confirm	MEKK3 confirm
CCCn1nnc(NC(=O)c2cccc(Cl)c2)n1	-1	104	110	5	0	nt	nt	nt
COc1cccc(Nc2nc(-c3sc(NC(=O)c4ccccc4)nc3C)cs2)c1	12	143*	107	15	8	119	12	102
CCN(CC(O)Cn1c2ccccc2c2ccccc21)S(=O)(=O)c1ccc(C)cc1 (centres undefined)	12	122	125*	5	24	108	-2	101
Clc1ccc(/C=N/Nc2ccccn2)cc1	-9	111	128*	0	-2	104	5	101
O=C(NCCc1ccc(F)cc1)C(=O)NCC1CCCN1S(=O)(=O)c1cccs1 (centres undefined)	-9	nt	nt	nt	15	nt	nt	nt
N=c1c2c(ncn1CCN1CCOCC1)Oc1ccc3ccccc3c1C2c1ccccc1 (centres undefined)	18	141*	106	15	17	124	4	101
Cc1ccc(Cn2ccc(-c3cnc(-c4ccccc4)s3)n2)cc1	10	107	103	2	19	nt	nt	nt
Cc1[nH]n(-c2ccccc2)c(=O)c1C=NCc1ccncc1	-20	106	103	6	-4	nt	nt	nt
COc1cc(O)c(C(CC(=O)N2CCN(c3ccccc3)CC2)c2ccc(N(C)C)cc2)c(OC)c1 (centres undefined)	13	134	85	4	21	nt	nt	nt
CCC(OC(=O)C1=Cc2ccccc2OC1)C(=O)NC1CCCC1 (centres undefined)	2	114	126*	11	-13	97	0	102
CC(C)CNC(=O)CSc1nnc2ccccn12	-17	77	53*[inhibitor]	-4	-1	105	-2	103
Cc1ccc(/C=N/NS(=O)(=O)c2ccc([N+](=O)[O-])cc2)o1	0	106	134*	1	-1	107	4	101
Cc1ccc(C)c(N2CCN(CCCNC(=O)Cn3cccc3C(=O)c3ccccc3)CC2)c1	30	176*	111	45	12	129	13	104
O=C(COc1ccc2ccc(=O)oc2c1)N1CC[C@@]2(O)CCCC[C@H]2C1	4	1.0*[inhibitor]	2.0*[inhibitor]	-24	-13	107	5	113
COc1cccc(N2C(=O)Nc3ccccc3C2(O)C(=O)NCc2ccc3c(c2)OCO3)c1 (centres undefined)	-7	127	123*	10	1	105	1	102
COc1cccc(-c2cc(=O)[nH][nH]2)c1	-7	97	104	1	24	nt	nt	nt
COc1ccc(NS(=O)(=O)c2ccc(N3CCOCC3)c(N)c2)cc1	-1	nt	nt	nt	6	nt	nt	nt
CC1(C)CC2CC(C)(CN2C(=O)C23CCC(C)(C(=O)C2)C3(C)C)C1 (centres undefined)	-5	102	128*	0	4	92	-8	97
CC(NC(=O)Cc1ccccc1)c1ccccc1 (centres undefined)	3	99	99	7	-1	nt	nt	nt
COc1ccc(-n2cnnc2SCC(=O)NC2CCCc3ccccc32)cc1 (centres undefined)	-6	85	81	-2	11	nt	nt	nt
O=C1CCCc2nc(NCc3ccco3)ncc21	-2	111	112	24*	-1	101	0	98
Cc1ccc(NC(=O)/C(C#N)=C/c2ccc(C)s2)c(C)c1	-18	39*[inhibitor]	109	13	5	105	-2	101
O=S(=O)(NCc1ccco1)c1ccccc1Br	10	107	107	5	-9	nt	nt	nt
O=C(O)CCC(CNS(=O)(=O)c1ccccc1)C(F)(F)F (centres undefined)	-1	103	109	-1	-2	nt	nt	nt
CSCCC(NC(=O)c1ccccc1Br)C(=O)NCC(C)(C)N1CCOCC1 (centres undefined)	-7	nt	nt	nt	10	nt	nt	nt
SMILES	UBC13 polyUb	MEKK2 WT-MEK5	MEKK3 PB1 HTS	MEKK2mut PB1 HTS	Apaf-1 inh	MEKK2wt confirm	MEKK2mut confirm	MEKK3 confirm
CC(=O)Nc1ccc(S(=O)(=O)Nc2ccccc2C(=O)N2CCCCCC2)cc1	-2	104	103	11	-2	nt	nt	nt
CN(Cc1ccccc1)CC(O)COc1ccc(CNCCc2cccnc2)cc1 (centres undefined)	7	187*	107	63*	-17	121	9	104
COCCCNC(=O)c1ccc2c(c1)OCO2	6	73	67*[inhibitor]	-7	-2	100	-3	103
CC(OC(=O)CCCN=C1NS(=O)(=O)c2ccccc21)C(=O)Nc1ccc(F)c(F)c1F (centres undefined)	0	nt	nt	nt	5	nt	nt	nt
CC(C)(CNC(=O)c1ccc(Br)o1)CNC(=O)c1ccc(Br)o1	-2	102	101	0	-3	nt	nt	nt
Cc1ccc(OCC(=O)N/N=C/c2cn(Cc3ccccc3)c3ccccc23)cc1	-12	102	143*	0	7	94	-9	105
Cc1ccc(NC(=O)CSc2nc3ccccc3c(=O)n2CCCN2CCCCC2)cc1C	19	149*	101	4	55*	142	22	108
CCOC(=O)C1CCN(C(=O)Cc2ccc(OC)c(OC)c2)CC1	-2	91	81*[inhibitor]	-11	12	103	0	104
COCCN(CC(=O)Nc1cccc(C)c1C)C(=O)Cn1c(=O)cnc2ccccc21	4	nt	nt	nt	-5	nt	nt	nt
CC(C)OC(=O)CCCNc1ccc([N+](=O)[O-])cc1[N+](=O)[O-]	-4	101	111	-1	-5	nt	nt	nt
CC(=O)c1ccc(OCCOc2ccc(C#N)cc2)cc1	11	127	130*	24	-4	102	6	104
Cc1cc(C)nc(NCc2ccc(Cl)cc2)n1	-3	107	101	2	8	nt	nt	nt
Cc1ccc(CN2C(=O)CCC2C(=O)N2CCN(c3ccccc3)CC2)cc1 (centres undefined)	-11	6.0*[inhibitor]	4.0*[inhibitor]	-46	-4	108	10	106
CN(c1c[nH]c(=O)[nH]c1=O)C1CCCCC1	-7	72	69*[inhibitor]	-13	0	102	0	99

High-throughput results (PubChem BioAssay)
